Results published in ChEMBL document CHEMBL2150880, “Discovery and characterization of small molecule inhibitors of the BET family bromodomains” (J Med Chem, 2011).
Calls of active or inactive are those of the source. The calls are words filed in the database; no cut-off is given here.

How the values were obtained:
[1] = molecular target: T1, ATPase family AAA domain-containing protein 2 (Homo sapiens, UniProt Q6PL18); test: Binding affinity to ATAD2 by isothermal titration calorimetric analysis
T1 sequence (Q6PL18 whole entry): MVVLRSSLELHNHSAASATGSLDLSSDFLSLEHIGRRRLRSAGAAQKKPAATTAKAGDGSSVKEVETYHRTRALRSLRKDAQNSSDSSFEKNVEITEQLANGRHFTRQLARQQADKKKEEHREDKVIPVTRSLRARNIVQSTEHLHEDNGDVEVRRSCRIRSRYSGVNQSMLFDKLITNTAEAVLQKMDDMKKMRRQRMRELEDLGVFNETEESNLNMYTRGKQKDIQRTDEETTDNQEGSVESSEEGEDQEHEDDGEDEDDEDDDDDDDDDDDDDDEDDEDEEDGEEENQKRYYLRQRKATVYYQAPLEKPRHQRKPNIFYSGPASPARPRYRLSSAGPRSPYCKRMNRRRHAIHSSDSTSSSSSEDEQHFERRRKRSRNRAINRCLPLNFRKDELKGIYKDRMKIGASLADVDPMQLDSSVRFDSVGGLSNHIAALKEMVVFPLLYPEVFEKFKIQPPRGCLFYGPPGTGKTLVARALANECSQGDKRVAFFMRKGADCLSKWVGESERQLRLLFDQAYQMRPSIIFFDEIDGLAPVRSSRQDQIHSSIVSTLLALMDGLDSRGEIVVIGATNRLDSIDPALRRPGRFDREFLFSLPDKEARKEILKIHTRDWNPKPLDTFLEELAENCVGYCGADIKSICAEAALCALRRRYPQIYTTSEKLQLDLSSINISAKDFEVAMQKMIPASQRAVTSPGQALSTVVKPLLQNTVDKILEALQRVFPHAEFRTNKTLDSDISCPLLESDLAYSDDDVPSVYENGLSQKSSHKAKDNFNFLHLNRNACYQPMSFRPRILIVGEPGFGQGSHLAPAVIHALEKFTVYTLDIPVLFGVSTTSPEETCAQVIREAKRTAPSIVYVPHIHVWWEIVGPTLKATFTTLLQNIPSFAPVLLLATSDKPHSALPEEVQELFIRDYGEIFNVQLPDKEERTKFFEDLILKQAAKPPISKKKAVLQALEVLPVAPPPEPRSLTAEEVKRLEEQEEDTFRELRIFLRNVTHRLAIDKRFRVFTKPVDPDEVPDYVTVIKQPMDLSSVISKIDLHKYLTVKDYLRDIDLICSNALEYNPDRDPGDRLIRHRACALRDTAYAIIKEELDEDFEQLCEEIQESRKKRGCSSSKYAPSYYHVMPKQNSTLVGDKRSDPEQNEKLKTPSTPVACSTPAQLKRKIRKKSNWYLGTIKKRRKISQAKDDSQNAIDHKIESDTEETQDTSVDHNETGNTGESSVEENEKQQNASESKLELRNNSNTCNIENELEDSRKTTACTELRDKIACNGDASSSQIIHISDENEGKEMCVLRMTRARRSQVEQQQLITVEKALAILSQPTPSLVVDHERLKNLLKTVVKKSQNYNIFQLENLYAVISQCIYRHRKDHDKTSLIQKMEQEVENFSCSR

HepG2 [2] = test: Induction of human ApoA1 gene expression in stably transfected human HepG2 cells coexpressing luciferase reporter gene at 1 uM after 18 hrs by luminescence assay relative to control; format: functional
HepG2 [3] = test: Induction of human LDL-R gene expression in stably transfected human HepG2 cells coexpressing luciferase reporter gene at 0.001 to 10 uM after 18 hrs by luminescence assay; format: functional, cell-based
Procedure, shortened: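 Selectivity counter-screen run in parallel under the same conditions as the ApoA1 reporter: HepG2 cells stably carrying an LDL-receptor promoter–luciferase reporter, 18 h with or without compound in 0.5% DMSO, then Bright Glo luminescence read after 10 min.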

HepG2 [4] = test: Induction of human ApoA1 gene expression in stably transfected human HepG2 cells coexpressing luciferase reporter gene after 18 hrs by luminescence assay; format: functional, cell-based
CREB-binding protein = CREB-binding protein (Homo sapiens, UniProt Q92793); test: Binding affinity to CREBBP by isothermal titration calorimetric analysis
Sequence of CREB-binding protein (Q92793 whole entry): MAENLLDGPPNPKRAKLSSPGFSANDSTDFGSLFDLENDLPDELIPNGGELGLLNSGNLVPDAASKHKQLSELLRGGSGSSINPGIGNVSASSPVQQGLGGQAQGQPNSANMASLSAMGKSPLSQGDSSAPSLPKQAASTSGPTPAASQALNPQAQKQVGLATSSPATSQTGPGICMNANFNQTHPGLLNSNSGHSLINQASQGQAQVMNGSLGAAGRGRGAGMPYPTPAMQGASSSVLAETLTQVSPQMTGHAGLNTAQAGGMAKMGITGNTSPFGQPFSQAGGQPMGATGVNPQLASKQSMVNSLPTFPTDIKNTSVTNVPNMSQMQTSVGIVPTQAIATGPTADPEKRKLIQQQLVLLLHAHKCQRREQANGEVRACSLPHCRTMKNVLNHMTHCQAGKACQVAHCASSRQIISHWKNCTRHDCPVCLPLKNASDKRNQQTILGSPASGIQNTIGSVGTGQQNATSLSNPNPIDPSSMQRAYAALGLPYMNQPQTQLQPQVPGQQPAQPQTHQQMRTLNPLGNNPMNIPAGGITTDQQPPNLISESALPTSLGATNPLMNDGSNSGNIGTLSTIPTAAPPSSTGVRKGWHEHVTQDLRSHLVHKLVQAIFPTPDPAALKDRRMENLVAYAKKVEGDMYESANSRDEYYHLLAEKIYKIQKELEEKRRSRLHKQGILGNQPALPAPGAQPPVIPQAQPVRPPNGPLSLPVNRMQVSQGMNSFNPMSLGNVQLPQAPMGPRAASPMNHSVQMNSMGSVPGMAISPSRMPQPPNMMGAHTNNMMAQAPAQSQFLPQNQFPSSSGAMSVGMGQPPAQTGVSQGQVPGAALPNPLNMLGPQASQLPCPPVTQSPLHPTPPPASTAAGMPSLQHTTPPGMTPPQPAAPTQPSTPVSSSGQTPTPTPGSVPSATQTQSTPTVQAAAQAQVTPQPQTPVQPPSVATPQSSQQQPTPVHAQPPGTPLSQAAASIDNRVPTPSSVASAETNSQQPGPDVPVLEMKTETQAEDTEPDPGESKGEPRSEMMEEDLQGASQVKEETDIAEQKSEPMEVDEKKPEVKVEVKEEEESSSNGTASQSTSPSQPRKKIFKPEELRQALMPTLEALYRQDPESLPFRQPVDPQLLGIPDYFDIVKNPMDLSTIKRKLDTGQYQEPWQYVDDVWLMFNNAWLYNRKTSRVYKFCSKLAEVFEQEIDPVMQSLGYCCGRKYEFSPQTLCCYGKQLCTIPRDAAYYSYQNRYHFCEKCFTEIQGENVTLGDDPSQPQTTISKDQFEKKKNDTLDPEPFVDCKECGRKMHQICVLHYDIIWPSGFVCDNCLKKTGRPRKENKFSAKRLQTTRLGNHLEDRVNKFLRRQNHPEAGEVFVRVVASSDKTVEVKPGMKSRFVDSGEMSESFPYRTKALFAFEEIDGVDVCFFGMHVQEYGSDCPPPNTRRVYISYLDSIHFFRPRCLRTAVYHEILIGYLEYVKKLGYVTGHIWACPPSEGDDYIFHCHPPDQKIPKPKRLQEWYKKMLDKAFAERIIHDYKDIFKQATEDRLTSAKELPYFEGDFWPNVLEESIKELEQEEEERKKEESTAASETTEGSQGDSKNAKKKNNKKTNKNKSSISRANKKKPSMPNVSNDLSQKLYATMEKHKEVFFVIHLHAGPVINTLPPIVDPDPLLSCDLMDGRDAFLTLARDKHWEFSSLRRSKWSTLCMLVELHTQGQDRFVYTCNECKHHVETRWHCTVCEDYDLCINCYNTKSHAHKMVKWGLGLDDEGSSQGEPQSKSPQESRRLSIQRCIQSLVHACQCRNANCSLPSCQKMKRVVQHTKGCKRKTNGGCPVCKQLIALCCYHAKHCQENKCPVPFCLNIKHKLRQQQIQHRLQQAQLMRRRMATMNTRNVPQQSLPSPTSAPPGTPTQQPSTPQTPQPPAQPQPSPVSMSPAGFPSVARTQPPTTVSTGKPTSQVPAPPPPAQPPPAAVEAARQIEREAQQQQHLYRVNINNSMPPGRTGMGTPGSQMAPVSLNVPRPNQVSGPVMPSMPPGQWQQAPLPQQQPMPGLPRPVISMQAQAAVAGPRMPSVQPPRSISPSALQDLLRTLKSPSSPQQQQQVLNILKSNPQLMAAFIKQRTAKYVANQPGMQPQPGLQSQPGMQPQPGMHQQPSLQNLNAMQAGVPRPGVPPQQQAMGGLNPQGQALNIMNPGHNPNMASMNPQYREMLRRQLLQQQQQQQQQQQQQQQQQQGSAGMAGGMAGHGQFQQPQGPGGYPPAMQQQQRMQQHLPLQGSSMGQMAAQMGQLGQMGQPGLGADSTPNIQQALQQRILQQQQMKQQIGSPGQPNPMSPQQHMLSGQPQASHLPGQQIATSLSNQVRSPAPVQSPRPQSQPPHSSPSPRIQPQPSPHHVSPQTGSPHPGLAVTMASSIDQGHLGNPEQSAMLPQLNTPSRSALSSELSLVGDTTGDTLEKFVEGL

HepG2 [5] = test: Induction of human ApoA1 gene expression in stably transfected human HepG2 cells coexpressing luciferase reporter gene after 18 hrs by luminescence assay relative to control; format: functional
HepG2 [6] = test: Induction of human ApoA1 protein synthesis in human HepG2 cells assessed as neosynthesised radiolabeled protein secretion after 6 hrs by SDS PAGE analysis in presence of [35S]methionine; format: functional, cell-based
Procedure, shortened: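 Confluent HepG2 cells were exposed to compound for 48 h in BME with 1% FCS. Compound was re-added in Met/Cys-depleted RPMI-1640 containing 35S-methionine for 6 h at 37 °C. Secreted labelled proteins were separated on 5–12% SDS-PAGE, and ApoA1 was quantified by phosphorimaging.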

HepG2 [7] = test: Induction of human ApoA1 gene expression in stably transfected human HepG2 cells coexpressing luciferase reporter gene at 0.001 to 10 uM after 18 hrs by luminescence assay; format: functional, cell-based
Procedure, shortened: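 HepG2 cells stably carrying an ApoA1 promoter–luciferase reporter were incubated 18 h with or without freshly diluted compound in 0.5% DMSO. Bright Glo reagent was then added, and luminescence was read after 10 min with substrate.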

Row | Structure (SMILES) | Kd [1] | fold change (FC) (HepG2 [2]) | Activity (HepG2 [3]) | Activity (HepG2 [4]) | EC50 (HepG2 [4]; HepG2, 18 h) | Kd (CREB-binding protein) | fold change (FC) (HepG2 [5]) | Activity (HepG2 [6]) | Activity (HepG2 [7])
1 | Cc1nnc2n1-c1ccccc1C(c1ccccc1)=NC2NC(=O)OCc1ccccc1 (configuration not stated) | > 50 µM | 3 | inactive | Dose-dependent effect | 0.44 µM | > 50 µM | 4.5 | – | –
2 | CCNC(=O)C[C@@H]1N=C(c2ccc(Cl)cc2)c2cc(OC)ccc2-n2c(C)nnc21 | – | – | inactive | Dose-dependent effect | – | – | – | Active | –
3 | CCNC(=O)C[C@H]1N=C(c2ccc(Cl)cc2)c2cc(OC)ccc2-n2c(C)nnc21 | – | – | inactive | – | – | – | – | – | inactive
